# What was measured:
# KB [1] = experiment: Cytotoxicity against vincristine-resistant human KB cells assessed as growth inhibition after 72 hrs by MTT assay in presence of vincristine; type: functional, cell-based
# KB [2] = experiment: Cytotoxicity against vincristine-sensitive human KB cells assessed as growth inhibition after 72 hrs by MTT assay; type: functional, cell-based
# KB [3] = experiment: Cytotoxicity against vincristine-resistant human KB cells assessed as growth inhibition after 72 hrs by MTT assay; type: functional, cell-based
# MDA-MB-468 [4] = experiment: Induction of apoptosis in human MDA-MB-468 cells assessed as late apoptotic cells at 2 times IC50 after 48 hrs by annexin V-FITC/propidium iodide staining-based flow cytometric analysis (reference value: 3.65%); type: functional
# MDA-MB-468 [5] = experiment: Induction of apoptosis in human MDA-MB-468 cells assessed as necrotic cells at IC50 after 48 hrs by annexin V-FITC/propidium iodide staining-based flow cytometric analysis (reference value: 0.25%); type: functional
# HCT-116 [6] = experiment: Induction of apoptosis in human HCT116 cells assessed as necrotic cells at IC50 after 48 hrs by annexin V-FITC/propidium iodide staining-based flow cytometric analysis (reference value: 1.84%); type: functional
# HCT-116 [7] = experiment: Induction of apoptosis in human HCT116 cells assessed as early apoptotic cells at IC50 after 48 hrs by annexin V-FITC/propidium iodide staining-based flow cytometric analysis (reference value: 1.45%); type: functional
# A549 = experiment: Cytotoxicity against human A549 cells assessed as growth inhibition after 72 hrs by MTT assay; type: functional, cell-based; settings: A549, 72 h
# MDA-MB-468 [8] = experiment: Induction of apoptosis in human MDA-MB-468 cells assessed as viable cells at IC50 after 48 hrs by annexin V-FITC/propidium iodide staining-based flow cytometric analysis (reference value: 92.9%); type: functional
# MDA-MB-468 [9] = experiment: Induction of apoptosis in human MDA-MB-468 cells assessed as late apoptotic cells at IC50 after 48 hrs by annexin V-FITC/propidium iodide staining-based flow cytometric analysis (reference value: 3.65%); type: functional
# MDA-MB-468 [10] = experiment: Induction of apoptosis in human MDA-MB-468 cells assessed as viable cells at 2 times IC50 after 48 hrs by annexin V-FITC/propidium iodide staining-based flow cytometric analysis (reference value: 92.9%); type: functional
# MDA-MB-468 [11] = experiment: Cell cycle arrest in human MDA-MB-468 cells assessed as accumulation at pre-G1 phase at IC50 to 2 times IC50 after 48 hrs relative to control; type: functional
# Summary of the method: (§1)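 Cells were exposed for 48 h, then analysed by flow-cytometric cell cycle profiling. Pre-G1 events were scored and compared with untreated control, with significance at p < 0.05.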
# HCT-116 [12] = experiment: Cell cycle arrest in human HCT116 cells assessed as accumulation at pre-G1 phase at IC50 to 2 times IC50 after 48 hrs relative to control; type: functional; summary of the method: as §1
# MDA-MB-468 [13] = experiment: Cytotoxicity against human MDA-MB-468 cells assessed as growth inhibition after 72 hrs by MTT assay; type: functional, cell-based; settings: MDA-MB-468, 72 h
# MCF7 = experiment: Cytotoxicity against human MCF7 cells assessed as growth inhibition after 72 hrs by MTT assay; type: functional, cell-based; settings: MCF7, 72 h
# HCT-116 [14] = experiment: Cytotoxicity against human HCT116 cells assessed as growth inhibition after 72 hrs by MTT assay; type: functional, cell-based; settings: HCT-116, 72 h
# HCT-116 [15] = experiment: Induction of apoptosis in human HCT116 cells assessed as early apoptotic cells at 2 times IC50 after 48 hrs by annexin V-FITC/propidium iodide staining-based flow cytometric analysis (reference value: 1.45%); type: functional
# MDA-MB-468 [16] = experiment: Induction of apoptosis in human MDA-MB-468 cells assessed as early apoptotic cells at 2 times IC50 after 48 hrs by annexin V-FITC/propidium iodide staining-based flow cytometric analysis (reference value: 3.24%); type: functional
# HT-29 = experiment: Cytotoxicity against human HT-29 cells assessed as growth inhibition after 72 hrs by MTT assay; type: functional, cell-based; settings: HT-29, 72 h
# HCT-116 [17] = experiment: Induction of apoptosis in human HCT116 cells assessed as late apoptotic cells at 2 times IC50 after 48 hrs by annexin V-FITC/propidium iodide staining-based flow cytometric analysis (reference value: 2.27%); type: functional
# MDA-MB-468 [18] = experiment: Induction of apoptosis in human MDA-MB-468 cells assessed as necrotic cells at 2 times IC50 after 48 hrs by annexin V-FITC/propidium iodide staining-based flow cytometric analysis (reference value: 0.25%); type: functional
# HCT-116 [19] = experiment: Induction of apoptosis in human HCT116 cells assessed as late apoptotic cells at IC50 after 48 hrs by annexin V-FITC/propidium iodide staining-based flow cytometric analysis (reference value: 2.27%); type: functional
# MDA-MB-468 [20] = experiment: Induction of apoptosis in human MDA-MB-468 cells assessed as early apoptotic cells at IC50 after 48 hrs by annexin V-FITC/propidium iodide staining-based flow cytometric analysis (reference value: 3.24%); type: functional
# HCT-116 [21] = experiment: Induction of apoptosis in human HCT116 cells assessed as necrotic cells at 2 times IC50 after 48 hrs by annexin V-FITC/propidium iodide staining-based flow cytometric analysis (reference value: 1.84%); type: functional
# HCT-116 [22] = experiment: Induction of apoptosis in human HCT116 cells assessed as viable cells at 2 times IC50 after 48 hrs by annexin V-FITC/propidium iodide staining-based flow cytometric analysis (reference value: 94.4%); type: functional
# HCT-116 [23] = experiment: Induction of apoptosis in human HCT116 cells assessed as viable cells at IC50 after 48 hrs by annexin V-FITC/propidium iodide staining-based flow cytometric analysis (reference value: 94.4%); type: functional
structure (smiles),measurement,setting,value
CC[C@H]1C[C@H]2C[C@H]3c4[nH]c5cc(C6CCC(=O)N6)c(OC)cc5c4CCN(C2)[C@@H]13 (stereo partly specified),IC50,KB [1],> 25 µg/mL
same,IC50,KB [2],> 25 µg/mL
same,IC50,KB [3],> 25 µg/mL
CC[C@H]1C[C@H]2C[C@@H]3[C@H]1N(C2)C[C@@H](O)[C@@]31Nc2ccc(OC)cc2C1=O,IC50,KB [1],53200 nM
same,IC50,KB [2],> 25 µg/mL
same,IC50,KB [3],> 25 µg/mL
C/C=C1/CN2[C@H]3C[C@H]1C1(C(=O)OC)C[C@]4(C[C@@H]21)c1ccccc1N(C)[C@H]34 (stereo partly specified),IC50,KB [1],2620 nM
same,IC50,KB [2],> 25 µg/mL
same,IC50,KB [3],> 25 µg/mL
CC[C@]1(O)C[C@@H]2CC(=O)n3c4c(c5ccccc53)CCN(C1)[C@@H]42,IC50,KB [1],> 25 µg/mL
same,IC50,KB [2],> 25 µg/mL
same,IC50,KB [3],> 25 µg/mL
CC[C@H]1C[C@H]2C[C@H]3c4[nH]c5ccc(OC)cc5c4C(=O)CN(C2)[C@@H]13,IC50,KB [1],> 25 µg/mL
same,IC50,KB [2],> 25 µg/mL
same,IC50,KB [3],> 25 µg/mL
C/C=C1/C[N+]2(CCl)CC[C@]34C(=C(C=O)[C@H]1C[C@@H]32)Nc1ccccc14.[Cl-] (stereo partly specified),IC50,KB [1],> 25 µg/mL
same,IC50,KB [2],> 25 µg/mL
same,IC50,KB [3],> 25 µg/mL
C/C=C1/CN(C)[C@H]2Cc3c([nH]c4ccccc34)[C@@H](c3cc4[nH]c5c(c4cc3OC)CCN3C[C@H]4C[C@H](CC)[C@H]3[C@H]5C4)C[C@H]1[C@]2(CO)C(=O)OC,Activity,MDA-MB-468 [4],13.8%
same,Activity,MDA-MB-468 [5],0.18%
same,IC50,KB [1],980 nM
same,Activity,HCT-116 [6],3%
same,Activity,HCT-116 [7],6.98%
same,IC50,A549,3060 nM
same,IC50,KB [2],1390 nM
same,Activity,MDA-MB-468 [8],90.1%
same,Activity,MDA-MB-468 [9],5.76%
same,Activity,MDA-MB-468 [10],63.1%
same,Activity,MDA-MB-468 [11],35%
same,Activity,HCT-116 [12],80%
same,IC50,MDA-MB-468 [13],2770 nM
same,IC50,MCF7,4190 nM
same,IC50,HCT-116 [14],2910 nM
same,Activity,HCT-116 [15],8.25%
same,Activity,MDA-MB-468 [16],21.4%
same,IC50,KB [3],1210 nM
same,IC50,HT-29,2570 nM
same,Activity,HCT-116 [17],72.4%
same,Activity,MDA-MB-468 [18],1.68%
same,Activity,HCT-116 [19],11.4%
same,Activity,MDA-MB-468 [20],3.95%
same,Activity,HCT-116 [21],14.5%
same,Activity,HCT-116 [22],4.85%
same,Activity,HCT-116 [23],79.6%
C/C=C1/CN[C@H]2Cc3c([nH]c4ccccc34)[C@@H](c3cc4[nH]c5c(c4cc3OC)CCN3C[C@H]4C[C@H](CC)[C@H]3[C@H]5C4)C[C@H]1[C@@H]2C(=O)OC,Activity,MDA-MB-468 [4],32%
same,Activity,MDA-MB-468 [5],0.17%
same,IC50,KB [1],1200 nM
same,Activity,HCT-116 [6],48.4%
same,Activity,HCT-116 [7],7.76%
same,IC50,A549,2830 nM
same,IC50,KB [2],950 nM
same,Activity,MDA-MB-468 [8],93%
same,Activity,MDA-MB-468 [9],3.15%
same,Activity,MDA-MB-468 [10],22.8%
same,Activity,MDA-MB-468 [11],35%
same,Activity,HCT-116 [12],80%
same,IC50,MDA-MB-468 [13],700 nM
same,IC50,MCF7,3230 nM
same,IC50,HCT-116 [14],2030 nM
same,Activity,HCT-116 [15],3.5%
same,Activity,MDA-MB-468 [16],42.5%
same,IC50,KB [3],1110 nM
same,IC50,HT-29,1580 nM
same,Activity,HCT-116 [17],43.7%
same,Activity,MDA-MB-468 [18],2.68%
same,Activity,HCT-116 [19],22%
same,Activity,MDA-MB-468 [20],3.7%
same,Activity,HCT-116 [21],46.4%
same,Activity,HCT-116 [22],6.4%
same,Activity,HCT-116 [23],21.9%
C/C=C1/CN(C)[C@H]2Cc3c([nH]c4ccccc34)[C@@H](c3cc4[nH]c5c(c4cc3OC)CCN3C[C@H]4C[C@H](CC)[C@H]3[C@H]5C4)C[C@H]1[C@@H]2C(=O)OC,IC50,KB [1],800 nM
same,IC50,KB [2],1530 nM
same,IC50,KB [3],980 nM
C/C=C1/CN(C)[C@H]2Cc3c([nH]c4ccccc34)[C@@H](c3cc4c(cc3OC)C(=O)[C@@]3(CCN5C[C@H]6C[C@H](CC)[C@H]5[C@H]3C6)N4)C[C@H]1[C@@H]2C(=O)OC,IC50,KB [1],1210 nM
same,IC50,KB [2],1060 nM
same,IC50,KB [3],1060 nM
